In ChEMBL document CHEMBL4371095, “Triazole-Based Inhibitors of the Wnt/β-Catenin Signaling Pathway Improve Glucose and Lipid Metabolisms in Diet-Induced Obese Mice” (J Med Chem, 2019):
Calls of active or inactive are those of the source. The calls are words filed in the database; no cut-off is given here.

Columns and labels:
Mus musculus [1] = experiment: Decrease in hepatic ACOT4 mRNA level in high fat diet fed C57BL/6J mouse at 40 mg/kg, ip administered every 2 days for 11 weeks by qPCR analysis; format: functional, organism-based
Summary of the method: (§1)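 Male mice, 8 weeks old, fed a 45% kcal fat diet for 6 weeks, then dosed i.p. every 2 days in corn oil vehicle for 11 weeks. Liver mRNA of the indicated genes was quantified at sacrifice; mean ± SEM, n = 5 per group.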

Axin-1 (Homo sapiens) = Axin-1 (Homo sapiens) (UniProt O15169); experiment: Stabilization of Axin1 protein in HEK293 cells assessed as increase in cytoplasmic punctas at 1 uM after 14 hrs by DAPI staining based confocal microscopic method; format: cell-based
Chain of Axin-1 (Homo sapiens) (O15169 whole entry): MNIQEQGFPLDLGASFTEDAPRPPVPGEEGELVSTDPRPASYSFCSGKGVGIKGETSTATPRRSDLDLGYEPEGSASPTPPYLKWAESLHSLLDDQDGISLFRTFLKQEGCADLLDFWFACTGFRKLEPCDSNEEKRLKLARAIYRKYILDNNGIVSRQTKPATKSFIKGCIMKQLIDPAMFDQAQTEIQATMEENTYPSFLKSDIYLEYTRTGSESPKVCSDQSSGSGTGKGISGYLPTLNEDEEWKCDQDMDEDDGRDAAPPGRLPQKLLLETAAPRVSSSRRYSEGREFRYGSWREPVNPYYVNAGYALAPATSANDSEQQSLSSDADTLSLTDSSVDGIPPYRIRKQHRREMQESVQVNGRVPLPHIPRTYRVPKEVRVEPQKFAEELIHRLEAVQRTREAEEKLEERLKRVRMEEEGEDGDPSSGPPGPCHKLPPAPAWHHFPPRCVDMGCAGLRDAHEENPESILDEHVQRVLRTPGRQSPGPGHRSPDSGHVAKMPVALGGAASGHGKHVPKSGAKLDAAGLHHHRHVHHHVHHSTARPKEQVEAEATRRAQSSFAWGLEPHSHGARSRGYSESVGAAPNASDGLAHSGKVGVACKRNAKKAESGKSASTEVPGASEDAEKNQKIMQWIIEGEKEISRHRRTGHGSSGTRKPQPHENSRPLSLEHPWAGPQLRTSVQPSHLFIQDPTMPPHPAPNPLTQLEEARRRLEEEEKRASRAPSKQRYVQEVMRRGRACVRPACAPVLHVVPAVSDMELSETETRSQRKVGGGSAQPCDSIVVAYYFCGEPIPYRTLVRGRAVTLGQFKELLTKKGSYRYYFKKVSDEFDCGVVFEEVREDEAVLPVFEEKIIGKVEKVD
Summary of the method: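 HEK293 cells on poly-D-lysine slides were treated with 1 μM compound for 14 h. Cells were fixed in 10% formalin for 20 min, permeabilized with methanol, blocked with 5% BSA, stained overnight for Axin1 with secondary antibody for 2 h, counterstained with DAPI, and imaged by confocal microscopy.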

HEK293 [2] = experiment: Inhibition of Wnt/beta-catenin/Axin signaling (unknown origin) expressed in HEK293 cells assessed as decrease in Axin2 mRNA level after 48 hrs by qPCR analysis; format: cell-based; conditions: Homo sapiens
Summary of the method: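 HEK293 cells were treated with compound for 48 h, harvested in TRIzol, and Wnt target gene mRNA was quantified by qPCR.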

HEK293 [3] = experiment: Inhibition of LiCl-activated Wnt/beta-catenin/Axin signaling (unknown origin) expressed in HEK293 cells assessed as degradation of beta-catenin by measuring decrease in beta-catenin protein expression after 24 hrs by Western blot method; format: cell-based; conditions: Homo sapiens
Summary of the method: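 HEK293 cells were treated with compound in the presence of lithium chloride for 24 h. Lysis buffer contained 10 mM HEPES, 100 μM EDTA, 10 mM KCl, 0.5% NP40 and inhibitors. Protein was quantified by BCA, resolved on 10% SDS-PAGE, and immunoblotted for β-catenin.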

HEK293 [4] = experiment: Inhibition of Wnt (unknown origin)/FLAG-tagged human beta-catenin signaling expressed in HEK293 cells harboring TCF/LEF-responsive luciferase at 100 nM measured after 24 hrs by luciferase reporter gene assay; format: cell-based
Summary of the method: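 HEK293 cells were transfected for 16 h with TOPFlash or FOPFlash, Renilla, and pcDNA3 wild-type or S33Y β-catenin. Compound was then added for a further 24 h. Firefly/Renilla dual-luciferase ratio was the read-out.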

[5] = biological target: Casein kinase I isoform alpha (Homo sapiens) (UniProt P48729); experiment: Binding affinity to CK1alpha (unknown origin) by SPR analysis
Chain of Casein kinase I isoform alpha (Homo sapiens) (P48729 2-337 limits assumed): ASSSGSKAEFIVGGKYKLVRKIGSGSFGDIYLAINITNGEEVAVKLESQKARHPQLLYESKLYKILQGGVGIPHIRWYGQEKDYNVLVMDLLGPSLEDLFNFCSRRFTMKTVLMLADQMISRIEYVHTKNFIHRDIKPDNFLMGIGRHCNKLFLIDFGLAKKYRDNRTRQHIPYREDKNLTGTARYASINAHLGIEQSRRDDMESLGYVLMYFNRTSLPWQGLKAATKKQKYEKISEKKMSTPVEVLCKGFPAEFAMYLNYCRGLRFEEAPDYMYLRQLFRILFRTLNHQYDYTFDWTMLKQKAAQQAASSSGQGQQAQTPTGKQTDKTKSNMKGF

Mus musculus [6] = organism: Mus musculus; experiment: Inhibition of Wnt/beta-catenin/Axin signaling in mouse hepatocytes assessed as decrease in PEPCK mRNA level at 5 uM by qPCR analysis; format: cell-based
Summary of the method: (§2)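 Normal mouse hepatocytes were treated with 5 μM compound, and lipogenic and gluconeogenic gene mRNA was measured by qPCR; mean ± S.D. of triplicates.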

Mus musculus [7] = organism: Mus musculus; experiment: Inhibition of Wnt/beta-catenin/Axin signaling in mouse hepatocytes assessed as decrease in SCD1 mRNA level at 5 uM by qPCR analysis; format: cell-based; summary of the method: as §2
[8] = Half life in mouse at 10 mg/kg, po or 10 mg/kg, iv administered as single dose by LC-MS analysis; format: ADME, organism-based; conditions: in vivo
Summary of the method: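 Compound was dissolved at 1 mg/ml in 10% Kolliphor EL and 10% polyethylene glycol in saline. Ten mice were split into intravenous and oral groups and given a single 10 mg/kg dose. Tail-vein blood was sampled at several time points and analysed by LC/MS/MS.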

Mus musculus [9] = experiment: Decrease in hepatic G6pase mRNA level in high fat diet fed C57BL/6J mouse at 40 mg/kg, ip administered every 2 days for 11 weeks by qPCR analysis; format: functional, organism-based; summary of the method: as §1
Mus musculus [10] = experiment: Decrease in hepatic FGF21 mRNA level in high fat diet fed C57BL/6J mouse at 40 mg/kg, ip administered every 2 days for 11 weeks by qPCR analysis; format: functional, organism-based; summary of the method: as §1
Mus musculus [11] = experiment: Decrease in hepatic ACC1 mRNA level in high fat diet fed C57BL/6J mouse at 40 mg/kg, ip administered every 2 days for 11 weeks by qPCR analysis; format: functional, organism-based; summary of the method: as §1
Mus musculus [12] = experiment: Effect on hepatic CycD1 mRNA level in normal chow diet fed C57BL/6J mouse at 40 mg/kg, ip administered every 2 days for 11 weeks by qPCR analysis; format: ADME, organism-based; conditions: in vivo
Summary of the method: (§3)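 Male mice, 8 weeks old, kept on normal chow throughout and dosed i.p. every 2 days in corn oil vehicle for 11 weeks. Body weight gain, liver/body weight ratio, and liver mRNA of the indicated genes were measured at sacrifice; mean ± SEM, n = 5 per group where stated.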

Mus musculus [13] = experiment: Effect on hepatic Glp1 mRNA level in normal chow diet fed C57BL/6J mouse at 40 mg/kg, ip administered every 2 days for 11 weeks by qPCR analysis; format: ADME, organism-based; conditions: in vivo; summary of the method: as §3
Mus musculus [14] = experiment: Effect on hepatic G6pase mRNA level in normal chow diet fed C57BL/6J mouse at 40 mg/kg, ip administered every 2 days for 11 weeks by qPCR analysis; format: ADME, organism-based; conditions: in vivo; summary of the method: as §3
Mus musculus [15] = experiment: Effect on hepatic GCK mRNA level in normal chow diet fed C57BL/6J mouse at 40 mg/kg, ip administered every 2 days for 11 weeks by qPCR analysis; format: ADME, organism-based; conditions: in vivo; summary of the method: as §3
Mus musculus [16] = experiment: Effect on hepatic SREBP1 mRNA level in normal chow diet fed C57BL/6J mouse at 40 mg/kg, ip administered every 2 days for 11 weeks by qPCR analysis; format: ADME, organism-based; conditions: in vivo; summary of the method: as §3
Mus musculus [17] = experiment: Effect on hepatic FASN mRNA level in normal chow diet fed C57BL/6J mouse at 40 mg/kg, ip administered every 2 days for 11 weeks by qPCR analysis; format: ADME, organism-based; conditions: in vivo; summary of the method: as §3
Mus musculus [18] = experiment: Decrease in body weight gain in high fat diet fed C57BL/6J mouse at 40 mg/kg, ip administered every 2 days for 11 weeks; format: functional, organism-based
Summary of the method: (§4)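 Male mice, 8 weeks old, 24–27 g, given a 45% kcal fat diet for 6 weeks, then dosed i.p. every 2 days in corn oil vehicle with the diet continued. Sacrifice was about 24 h after the last dose. Liver was examined by H&E. Liver and serum triglyceride were measured by kit. Serum chemistry was included, and liver/body weight ratio was calculated.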

Mus musculus [19] = experiment: Decrease in hepatic triglyceride content in high fat diet fed C57BL/6J mouse at 40 mg/kg, ip administered every 2 days for 11 weeks; format: functional, organism-based; summary of the method: as §4
[20] = Toxicity in high fat diet fed C57BL/6J mouse assessed as serum creatinine level at 40 mg/kg, ip administered every 2 days for 11 weeks by Jaffe's reaction analysis (reference value: 0.3 +/- 0.02 mg/dl); format: organism-based; conditions: in vivo
[21] = Toxicity in high fat diet fed C57BL/6J mouse assessed as serum triglyceride level at 40 mg/kg, ip administered every 2 days for 11 weeks (reference value: 93.5 +/- 12.1 mg/dl); format: organism-based; conditions: in vivo
[22] = Toxicity in normal chow diet fed C57BL/6J mouse assessed as serum total bilirubin level at 40 mg/kg, ip administered every 2 days for 11 weeks (reference value: 0.2 mg/dl); format: organism-based; conditions: in vivo
[23] = Toxicity in normal chow diet fed C57BL/6J mouse assessed as serum cholesterol level at 40 mg/kg, ip administered every 2 days for 11 weeks (reference value: 183 +/- 16.6 mg/dl); format: organism-based; conditions: in vivo
[24] = Toxicity in normal chow diet fed C57BL/6J mouse assessed as serum creatinine level at 40 mg/kg, ip administered every 2 days for 11 weeks by Jaffe's reaction analysis (reference value: 0.2 +/- 0.01 mg/dl); format: organism-based; conditions: in vivo

For `Cc1ccccc1-n1nnc(C(=O)Nc2ccc3ccccc3n2)c1C`, the Activity (Mus musculus [1]) was “Active”, the Activity (Axin-1 (Homo sapiens)) was “Active” and the inhibition (HEK293 [2]) was “Active”. The inhibition (HEK293 [3]) was “Active”, the inhibition (HEK293 [4]) was “Active” and the Activity [5] was “inactive”. For the same compound, the inhibition (Mus musculus [6]) was “Active”, the inhibition (Mus musculus [7]) was “Active” and the half-life [8] was 2.8 to 3.3 h. For the same compound, the Activity (Mus musculus [9]) was “Active”, the Activity (Mus musculus [10]) was “Active” and the Activity (Mus musculus [11]) was “Active”. For the same compound, the Activity (Mus musculus [12]) was “Non-Toxic”, the Activity (Mus musculus [13]) was “Non-Toxic” and the Activity (Mus musculus [14]) was “Non-Toxic”. For the same compound, the Activity (Mus musculus [15]) was “Non-Toxic”, the Activity (Mus musculus [16]) was “Non-Toxic” and the Activity (Mus musculus [17]) was “Non-Toxic”. The Activity (Mus musculus [18]) was “Active”, the Activity (Mus musculus [19]) was “Active” and the Activity [20] was 0.2 mg/dL. For the same compound, the Activity [21] was 85.3 mg/dL, the Activity [22] was 0.2 mg/dL and the Activity [23] was 194 mg/dL. For the same compound, the Activity [24] was 0.2 mg/dL.
